The text below walks through data of publication PMC2018624 (Nucleic Acids Research, 2007).

Square brackets hold non-standard residues; d marks the D form. Ends that are not written are not given here. Peptide text beside a SMILES is read from it. * marks the point of attachment. Biotin = O=C1N[C@H]2[C@H](CS[C@H]2CCCCC(=O)*)N1; pS = N[C@@H](COP(=O)(O)O)C(=O)O Where only a bound is given, the exact number is not on record here.

One test concerns FLAG-hPTIP. In words: Co-immunoprecipitation of mutant HA-53BP1 with FLAG-hPTIP after IR. The following applies: HEK293, IR 0 or 20 Gy, anti-FLAG immunoprecipitates. Type of test: cell-based, human. In outline:
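HEK293 cells in DMEM with 10% FBS and penicillin/streptomycin at 37°C, 5% CO2. Cells co-transfected by calcium phosphate with FLAG-hPTIP and full-length HA-53BP1 carrying Ser/Thr→Ala mutations at ATM S/T-Q motifs. Cells irradiated at 0 or 20 Gy and lysed. Anti-FLAG immunoprecipitates run on SDS–PAGE and western blotted to detect co-precipitated 53BP1.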

The next test concerns HEK293 cells. Kind of test: 53BP1 retention at sites of DNA damage. Type of test: cell-based. The following applies: HEK293, 10 Gy IR, 45 min recovery.
Test [1] has as its system 53BP1 Ser25 phosphorylation in HEK293 cells. Kind of test: IR-induced phosphorylation of 53BP1 Ser25 in HEK293 cells. The class given is cell-based. To be noted: 10 μM inhibitor pre-incubated 1 h, IR 10 Gy, western blot. (In general: Immunoblotting shows a protein as a band on a membrane.)
For test [2], the target named is hPTIP BRCT domain pair C2 (Homo sapiens, UniProt Q6ZW49). Kind of test: BiaCore binding to hPTIP BRCT pair C2 alone.
Test [3] addresses hPTIP-BRCT pair C1 + C2 W676A (Homo sapiens, UniProt Q6ZW49, W676A). Kind of test: BiaCore binding to hPTIP BRCT pair C1 + C2 W676A. (In general: Surface plasmon resonance follows binding to a sensor surface in real time, without labels.)
For test [4], the target named is hPTIP-BRCT pair C1 + C2 W929A (Homo sapiens, UniProt Q6ZW49, W929A). Kind of test: BiaCore binding to hPTIP BRCT pair C1 + C2 W929A.
hPTIP-BRCT pair C1 + C2 W929A, sequence (Q6ZW49 590-1069 W929A): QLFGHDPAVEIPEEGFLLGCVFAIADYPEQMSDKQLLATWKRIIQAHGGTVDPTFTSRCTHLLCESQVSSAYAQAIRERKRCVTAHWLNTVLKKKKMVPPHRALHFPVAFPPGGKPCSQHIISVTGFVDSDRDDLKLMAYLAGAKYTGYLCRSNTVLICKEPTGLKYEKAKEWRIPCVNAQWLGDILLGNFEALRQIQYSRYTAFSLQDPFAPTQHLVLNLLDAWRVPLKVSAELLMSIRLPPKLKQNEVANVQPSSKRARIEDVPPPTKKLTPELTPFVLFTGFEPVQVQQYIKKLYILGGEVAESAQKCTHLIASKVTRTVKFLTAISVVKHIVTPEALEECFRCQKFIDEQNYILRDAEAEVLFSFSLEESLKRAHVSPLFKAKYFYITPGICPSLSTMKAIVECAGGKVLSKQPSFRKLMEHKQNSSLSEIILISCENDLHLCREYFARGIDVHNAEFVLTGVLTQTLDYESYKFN
For test [5], the target named is 53BP1 peptide Non(P), biotin-… (human). In words: SPR.
Test [6] concerns the target 53BP1 peptide Ser25(P), biotin-…p… (human). Kind of test: SPR.
The target in test [7] is S-Q-V-F (P) peptide, biotin-GAAYDI-pSQ-VFPFAKKK
Test [8] has as its system BRCA1 Ser1524 phosphorylation in HEK293 cells. In words: IR-induced phosphorylation of BRCA1 at Ser1524. Type of test: cell-based. To be noted: HEK293, IR 3 Gy, siRNA depletion or rescue, western blot.
The subject of another test is full-length HA-53BP1. In words: Co-immunoprecipitation of mutant FLAG-hPTIP with HA-53BP1 after IR. Type of test: cell-based, human. To be noted: HEK293, IR 0 or 20 Gy, anti-FLAG immunoprecipitates.
The subject of a further test is U2OS cells. Kind of test: hPTIP nuclear focus formation after IR in U2OS cells. The following applies: 15 Gy IR, 45 min recovery. The class given is cell-based. In outline:
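U2OS cells on glass coverslips transiently transfected with wild-type or point-mutant FLAG-hPTIP. Irradiated 0 or 15 Gy, recovered 45 min at 37°C, then fixed, permeabilised and blocked. Anti-FLAG or anti-53BP1 (1 µg/ml) 60 min at room temperature, then Alexa488/594 secondaries (2 µg/ml) 60 min. Fluorescence microscopy; anti-FLAG foci counted in ~200 transfected cells; mean ± SD.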

Test [9] deals with 53BP1. Kind of test: GST-hPTIP BRCT retrieval of 53BP1 from extracts of irradiated HEK 293 cells. Type of test: binding, human. The following applies: GST fusion on glutathione-sepharose, HEK 293 extract, 10 Gy IR, western blot.
The test system of test [10] is Chk2 Thr68 phosphorylation in HEK293 cells. Kind of test: IR-induced phosphorylation of Chk2 at Thr68. The class given is cell-based. To be noted: HEK293, IR 3 Gy, siRNA depletion or rescue, western blot.
Test [11] concerns the target GST-hPTIP (590–1069) W676A (human, UniProt Q6ZW49 590-1069, W676A). Kind of test: SPR.
In test [12] the target is GST-hPTIP (590–1069) W929A (human, UniProt Q6ZW49 590-1069, W929A). In words: SPR.
The subject of test [13] is 53BP1. The following applies: previous report; ref [4]; cited from earlier work.

53BP1 peptide Ser25(P), biotin-…p… (human), sequence (Q12888 16-35): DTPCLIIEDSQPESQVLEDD
GST-hPTIP (590–1069) W676A, sequence (Q6ZW49 590-1069 W676A): as the sequence (Q6ZW49 590-1069 W929A) above, with W87A, A340W counted along it
hPTIP-BRCT pair C1 + C2 W676A, sequence (Q6ZW49 590-1069 W676A): as the sequence (Q6ZW49 590-1069 W929A) above, with W87A, A340W counted along it

As for 53BP1 Ser25Ala mutant, in the test on FLAG-hPTIP, the “IR-induced interaction of 53BP1 with hPTIP” value is given as “abolished”. Also, the “retention at sites of DNA damage” value in the test with HEK293 cells was “indistinguishable from the wild-type protein”. For the molecule `O=c1cc(-c2cccc3c2Sc2ccccc2S3)oc(N2CCOCC2)c1` [KU55933], the “IR-induced phosphorylation of 53BP1 Ser25” value in [1] is “not in cells pre-incubated with the ATM-specific inhibitor KU55933”. Turning to `O=c1cc(N2CCOCC2)oc2c(-c3cccc4c3sc3ccccc34)cccc12` [NU7441], in test [1], the “IR-induced phosphorylation of 53BP1 Ser25” value is reported as “did not affect IR-induced phosphorylation of 53BP1 Ser25”. Turning to `CC[C@H](C)[C@H](NC(=O)[C@H](CC(=O)O)NC(=O)[C@H](Cc1ccc(O)cc1)NC(=O)[C@H](C)NC(=O)[C@H](C)NC(=O)CNC(=O)CCCC[C@@H]1SC[C@@H]2NC(=O)N[C@@H]21)C(=O)N[C@@H](COP(=O)(O)O)C(=O)N[C@@H](CCC(N)=O)C(=O)N[C@H](C(=O)N[C@@H](Cc1ccccc1)C(=O)N1CCC[C@H]1C(=O)N[C@@H](Cc1ccccc1)C(=O)N[C@@H](C)C(=O)N[C@@H](CCCCN)C(=O)N[C@@H](CCCCN)C(=O)N[C@@H](CCCCN)C(=O)O)C(C)C` [S-Q-V-F peptide] (Biotin-GAAYDI[pS]QVFPFAKKK-OH), the Kd in [2] is around 0.273 µM. With `CC[C@H](C)[C@H](NC(=O)[C@H](CC(C)C)NC(=O)[C@H](CS)NC(=O)[C@@H]1CCCN1C(=O)[C@@H](NC(=O)[C@H](CC(=O)O)NC(=O)CCCC[C@@H]1SC[C@@H]2NC(=O)N[C@@H]21)[C@@H](C)O)C(=O)N[C@H](C(=O)N[C@@H](CCC(=O)O)C(=O)N[C@@H](CC(=O)O)C(=O)N[C@@H](COP(=O)(O)O)C(=O)N[C@@H](CCC(N)=O)C(=O)N1CCC[C@H]1C(=O)N[C@@H](CCC(=O)O)C(=O)N[C@@H](CO)C(=O)N[C@@H](CCC(N)=O)C(=O)N[C@H](C(=O)N[C@@H](CC(C)C)C(=O)N[C@@H](CCC(=O)O)C(=O)N[C@@H](CC(=O)O)C(=O)N[C@@H](CC(=O)O)C(=O)O)C(C)C)[C@@H](C)CC` [Ser25(P)] (Biotin-DTPCLIIED[pS]QPESQVLEDD-OH), the Kd in test [3] and in test [4] was above 1000 µM each time. Take “GST-hPTIP (590–1069) (BRCT pairs C1 + C2) (from UniProt Q6ZW49 590-1069) (domain or fragment)”: the Kd in test [5] was above 1000 µM; in test [6], 0.526 µM.

For “GST-hPTIP (862–1069) (BRCT pair C2) (from UniProt Q6ZW49 862-1069) (domain or fragment)”, the Kd in [7] was determined as 0.273 µM. On to R910Q, for which the “phosphorylation of BRCA1 at Ser1524” value in test [8] is on record as “could not”. Further, the “binding of hPTIP to 53BP1 in IR-treated cells” value (“binding of hPTIP to 53BP1” for short) in the test on full-length HA-53BP1 is reported as “abolished”. For the same molecule, the “nuclear focus formation after IR” value in the test with U2OS cells is listed as “little effect on the ability of hPTIP to form foci after IR”.

On to W676A, for which, in the test with full-length HA-53BP1, the “binding of hPTIP to 53BP1” value is on record as “abolished”. Also, in the test on 53BP1 [9], the “retrieval of 53BP1 from cell extracts” value is on record as “prevented”. Moreover, the “nuclear focus formation after IR” value with U2OS cells is “prevented focus formation”. For the same molecule, the “number of nuclear foci per cell, after IR” value in the test on U2OS cells (∼200 transfected cells, almost all cells) is below 10 foci.

For the molecule W929A, the “binding of hPTIP to 53BP1” value with full-length HA-53BP1 is given as “abolished”. Further, the “nuclear focus formation after IR” value in the test on U2OS cells is given as “prevented focus formation”.

For “mutation of Ser29: 53BP1 with Ser29 singly mutated”, in the test with FLAG-hPTIP, the “IR-induced interaction of 53BP1 with hPTIP” value was “no effect”. Turning to “wild-type 53BP1: HA-53BP1 carrying a silent mutation, refractory to silencing by siRNA”, in test [10], the “phosphorylation of Chk2 at Thr68” value is recorded as “could rescue”. As for Biotin-DTPCLIIED[pS]QPESQVLEDD [53BP1 peptide Ser25(P), biotin-DTPCLIIEDpSQPESQVLEDD], the Kd in [11] and in test [12] was above 1000 µM in each case.

B1: hPTIP BRCT pair C2: bacterially expressed GST-hPTIP (862–1069) (protein, UniProt Q6ZW49 862-1069, looked up, fragment)
chain: TPELTPFVLFTGFEPVQVQQYIKKLYILGGEVAESAQKCTHLIASKVTRTVKFLTAISVVKHIVTPEWLEECFRCQKFIDEQNYILRDAEAEVLFSFSLEESLKRAHVSPLFKAKYFYITPGICPSLSTMKAIVECAGGKVLSKQPSFRKLMEHKQNSSLSEIILISCENDLHLCREYFARGIDVHNAEFVLTGVLTQTLDYESYKFN
modifications: GST tag
Take B1: in the test on 53BP1 [13], the “retrieval of phosphorylated 53BP1 from extracts of irradiated cells” value is on record as “could retrieve phosphorylated 53BP1 from extracts of irradiated cells”.

In general, Kd refers to the concentration at which binding is half-saturated.
